Columns and labels:
Conditions in all cases: in vivo
[1] = system: Rattus norvegicus; assay: Cmax in MDR1A knockout Sprague-Dawley rat treated with loperamide at 10 mg/kg, po by LC-MS/MS analysis; format: ADME, organism-based; parameters: dose 10 mg/kg, route oral
In short: (§1)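 Male Sprague-Dawley rats (knockout or wild type matched for age and weight), femoral artery and vein cannulated, at least 2 days recovery. Crossover design: IV bolus 1 mg/kg on day 0 (saline with 0.2 M equivalents HCl), oral gavage 10 mg/kg on day 3 (water with 0.2 M equivalents HCl). Arterial plasma sampled to 24 h (Mdr1a oral arm to 4 h). Analysed by LC-MS/MS and noncompartmental analysis.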

[2] = system: Rattus norvegicus; assay: AUC (0 to 4 hrs) in wild-type Sprague-Dawley rat treated with loperamide at 10 mg/kg, po by LC-MS/MS analysis; format: ADME, organism-based, Plasma; parameters: time < 4 hr, dose 10 mg/kg, route oral
[3] = system: Rattus norvegicus; assay: Cmax in BCRP knockout Sprague-Dawley rat treated with loperamide at 10 mg/kg, po by LC-MS/MS analysis; format: ADME, organism-based; parameters: dose 10 mg/kg, route oral; in short: as §1
[4] = system: Rattus norvegicus; assay: AUC (infinity) in MRP2 knockout Sprague-Dawley rat treated with loperamide at 10 mg/kg, po by LC-MS/MS analysis; format: ADME, organism-based, Plasma; parameters: time infinity, dose 10 mg/kg, route oral; in short: as §1
[5] = system: Rattus norvegicus; assay: Ratio of AUC (0 to 4 hrs) for metabolite to AUC (0 to 4 hrs) for parent compound in MDR1A knockout Sprague-Dawley rat at 10 mg/kg, po by LC-MS/MS analysis; format: ADME, organism-based; parameters: dose 10 mg/kg, route oral
[6] = system: Rattus norvegicus; assay: Ratio of AUC (0 to 4 hrs) for metabolite to AUC (0 to 4 hrs) for parent compound in MRP2 knockout Sprague-Dawley rat at 10 mg/kg, po by LC-MS/MS analysis; format: ADME, organism-based; parameters: dose 10 mg/kg, route oral
[7] = system: Rattus norvegicus; assay: Ratio of AUC (0 to 4 hrs) for metabolite to AUC (0 to 4 hrs) for parent compound in wild-type Sprague-Dawley rat at 10 mg/kg, po by LC-MS/MS analysis; format: ADME, organism-based; parameters: dose 10 mg/kg, route oral
[8] = system: Rattus norvegicus; assay: AUC (infinity) in wild-type Sprague-Dawley rat treated with loperamide at 10 mg/kg, po by LC-MS/MS analysis; format: ADME, organism-based, Plasma; parameters: time infinity, dose 10 mg/kg, route oral; in short: as §1
[9] = system: Rattus norvegicus; assay: AUC (0 to 4 hrs) in MDR1A knockout Sprague-Dawley rat treated with loperamide at 10 mg/kg, po by LC-MS/MS analysis; format: ADME, organism-based, Plasma; parameters: time < 4 hr, dose 10 mg/kg, route oral
[10] = system: Rattus norvegicus; assay: AUC (infinity) in BCRP knockout Sprague-Dawley rat treated with loperamide at 10 mg/kg, po by LC-MS/MS analysis; format: ADME, organism-based, Plasma; parameters: time infinity, dose 10 mg/kg, route oral; in short: as §1
[11] = system: Rattus norvegicus; assay: Cmax in wild-type Sprague-Dawley rat treated with loperamide at 10 mg/kg, po by LC-MS/MS analysis; format: ADME, organism-based; parameters: dose 10 mg/kg, route oral; in short: as §1
[12] = system: Rattus norvegicus; assay: Ratio of AUC (0 to 4 hrs) for metabolite to AUC (0 to 4 hrs) for parent compound in BCRP knockout Sprague-Dawley rat at 10 mg/kg, po by LC-MS/MS analysis; format: ADME, organism-based; parameters: dose 10 mg/kg, route oral
[13] = system: Rattus norvegicus; assay: Cmax in MRP2 knockout Sprague-Dawley rat treated with loperamide at 10 mg/kg, po by LC-MS/MS analysis; format: ADME, organism-based; parameters: dose 10 mg/kg, route oral; in short: as §1

Question: Which Cmax [1] does the source give for `CNC(=O)C(CCN1CCC(O)(c2ccc(Cl)cc2)CC1)(c1ccccc1)c1ccccc1` here?
Answer: Its Cmax is 193 ng.Eq/ml.

Question: What about the AUC [2] of the same molecule?
Answer: Its AUC is 427 ng.Eq.hr/ml.

Question: What about the Cmax [3] of the same molecule?
Answer: The Cmax was 150 ng.Eq/ml.

Question: What about the AUC [4] of the same molecule?
Answer: Its AUC is 3658 ng.Eq/ml.

Question: What about the “Ratio AUC” value [5] of the same molecule?
Answer: The value was 1.

Question: And the “Ratio AUC” value [6]?
Answer: Its value is 3.5.

Question: And the “Ratio AUC” value [7]?
Answer: Its value is 2.3.

Question: What about the AUC [8] of the same molecule?
Answer: Its AUC is 1875 ng.Eq.hr/ml.

Question: And the AUC [9]?
Answer: The AUC was 635 ng.Eq.hr/ml.

Question: What about the AUC [10] of the same molecule?
Answer: Its AUC is 3256 ng.Eq.hr/ml.

Question: And the Cmax [11]?
Answer: Its Cmax is 158 ng.Eq/ml.

Question: What about the “Ratio AUC” value [12] of the same molecule?
Answer: The value was 3.3.

Question: And the Cmax [13]?
Answer: Its Cmax is 109 ng.Eq/ml.

Source: ChEMBL document CHEMBL3526049 (Drug Metab Dispos, 2012)
